In brackets after ≈: the same amount, converted by molar mass.
How the values were obtained:
Staphylococcus aureus = assay: Antibacterial activity against Staphylococcus aureus measured after 24 hrs; assay type: functional
How it was run: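 Broth microdilution in TSB. Overnight 37 °C culture from a single colony, washed twice by centrifugation/resuspension in TSB, set to OD600 0.1 (10⁸ CFU/mL), then diluted to 10⁵ CFU/mL. Bacteria added 3:1 to serially diluted compound (DMSO stock diluted in water). Incubated 37 °C, 24 h; OD600 read. MIC = lowest concentration giving OD like the no-bacteria control. Triplicate, three independent experiments.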

[1] = Stability of the compound in CHCl3 under room temperature by 1H NMR-spectroscopic analysis; assay type: physicochemical
[2] = Stability of the compound in toluene under room temperature by 1H NMR-spectroscopic analysis; assay type: physicochemical
[3] = Stability of the compound in DMSO-d6 measured after 2 months at room temperature by 1H NMR-spectroscopic analysis; assay type: physicochemical; details: 1461 h
[4] = Drug metabolism in DMSO-d6 assessed as 6-(3-Acetyl-2,4,6-trihydroxy-5-methylbenzyl)-5-hydroxy-2,2-dimethyl-8-phenyl-8,9-dihydro-2H,10H-pyrano[2,3-f]-chromen-10-one formation measured after 2 months at room temperature by HSQC analysis
[5] = Drug metabolism in DMSO-d6 assessed as 6-(3-Acetyl-2,4,6-trihydroxy-5-methylbenzyl)-5-hydroxy-2,2-dimethyl-8-phenyl-8,9-dihydro-2H,10H-pyrano[2,3-f]-chromen-10-one formation measured after 2 hrs at 100 degC by 1H NMR analysis
[6] = Drug metabolism in DMSO-d6 assessed as isorottlerin formation measured after 2 months at room temperature by RP-HPLC analysis
[7] = Stability of the compound in acetone under room temperature by 1H NMR-spectroscopic analysis; assay type: physicochemical
[8] = Drug metabolism in DMSO-d6 assessed as 6-(3-Acetyl-2,4,6-trihydroxy-5-methylbenzyl)-5-hydroxy-2,2-dimethyl-8-phenyl-8,9-dihydro-2H,10H-pyrano[2,3-f]-chromen-10-one formation measured after 2 months at room temperature by RP-HPLC analysis
[9] = Drug metabolism in DMSO-d6 assessed as isorottlerin formation measured after 2 hrs at 100 degC by 1H NMR analysis
[10] = Drug metabolism in DMSO-d6 assessed as isorottlerin formation measured after 2 months at room temperature by HSQC analysis
[11] = Stability of the compound in toluene under intense heating condition by 1H NMR-spectroscopic analysis; assay type: physicochemical
[12] = Stability of the compound in MeCN under intense heating condition by 1H NMR-spectroscopic analysis; assay type: physicochemical
[13] = Stability of the compound in MeCN under room temperature by 1H NMR-spectroscopic analysis; assay type: physicochemical
[14] = Stability of the compound in acetone under intense heating condition by 1H NMR-spectroscopic analysis; assay type: physicochemical
[15] = Stability of the compound in CHCl3 under intense heating condition by 1H NMR-spectroscopic analysis; assay type: physicochemical

CC(=O)c1c(O)cc(O)c(Cc2c(O)c3c(c(C(=O)/C=C/c4ccccc4)c2O)OC(C)(C)C=C3)c1O
MIC (Staphylococcus aureus): 7.8 µM (≈ 3.92 µg/mL)

Cc1cc(O)cc(O)c1Cc1c(O)c2c(c(C(=O)/C=C/c3ccccc3)c1O)OC(C)(C)C=C2
MIC (Staphylococcus aureus): 7.8 µM (≈ 3.58 µg/mL)

CC(=O)c1c(O)c(C)c(O)c(Cc2c(O)c3c(c(C(=O)/C=C/c4ccccc4)c2O)OC(C)(C)C=C3)c1O [ROTTLERIN]
Stability [1]: Stable
Stability [2]: Stable
Stability [3]: Unstable
MIC (Staphylococcus aureus): 2 µM (≈ 1.03 µg/mL)
Drug metabolism [4]: Metabolite detected
Drug metabolism [5]: Metabolite detected
Drug metabolism [6]: 20%
Stability [7]: Stable
Drug metabolism [8]: 2%
Drug metabolism [9]: Metabolite detected
Drug metabolism [10]: Metabolite detected
Stability [11]: Stable
Stability [12]: Stable
Stability [13]: Stable
Stability [14]: Stable
Stability [15]: Stable

CCC(=O)C1=C(O)C(C)(C)C(O)=C(Cc2c(O)c3c(c(C(=O)CC)c2O)OC(C)(C)C=C3)C1=O [DRUMMONDIN A]
MIC (Staphylococcus aureus): 1.56 µM (≈ 0.734 µg/mL)

GENTAMICIN
MIC (Staphylococcus aureus): 2 µM

CC(=O)C1=C(O)C(C)(CC=C(C)C)C(O)=C(Cc2c(O)c(CC=C(C)C)c(O)c(C(C)=O)c2O)C1=O (stereo unspecified) [DRUMMONDIN F]
MIC (Staphylococcus aureus): 0.78 µM (≈ 0.389 µg/mL)

CC(=O)C1=C(O)C(C)(C)C(O)=C(Cc2c(O)c3c(c(C(C)=O)c2O)OC(C)(C)C=C3)C1=O [DRUMMONDIN C]
MIC (Staphylococcus aureus): 3.12 µM (≈ 1.38 µg/mL)

CC(=O)c1c(O)c(C)c(O)c(Cc2c(O)c3c(c4c2OC(c2ccccc2)CC4=O)OC(C)(C)C=C3)c1O (stereo unspecified)
MIC (Staphylococcus aureus): > 125 µM

CC(=O)c1c(O)c(C)c(O)c(Cc2c3c(c(O)c4c2OC(c2ccccc2)CC4=O)C=CC(C)(C)O3)c1O (stereo unspecified)
MIC (Staphylococcus aureus): > 125 µM

CCC(=O)C1=C(O)C(C)(C)C(O)=C(Cc2c(O)c3c(c(C(C)=O)c2O)OC(C)(C)C=C3)C1=O [DRUMMONDIN B]
MIC (Staphylococcus aureus): 3.12 µM (≈ 1.42 µg/mL)

CC1(C)C=Cc2c(O)c(Cc3c(O)cc(O)cc3O)c(O)c(C(=O)/C=C/c3ccccc3)c2O1
MIC (Staphylococcus aureus): 15.6 µM (≈ 7.18 µg/mL)

Reference: ChEMBL document CHEMBL4316649, “The Mosaic of Rottlerin: The Sequel” (J Nat Prod, 2019)
